Among the data in ChEMBL document CHEMBL4818996, “N-substituted benzimidazole acrylonitriles as in vitro tubulin polymerization inhibitors: Synthesis, biological activity and computational analysis” (Eur J Med Chem, 2021) are IC50 and inhibition values, retold here.

SMILES strings stand for the structures. Activity calls are given as the source filed them. No cut-off for these calls is given here. Bounds are passed on as bounds.

One assay relates to NCI-H460. Kind of assay: Antiproliferative activity against human NCI-H460 cells assessed as inhibition of cell proliferation measured after 72 hrs by real time imaging analysis. The assay is classed as functional, cell-based. To be noted: NCI-H460, 72 h. Summed up: (§1)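 Adherent cells seeded at 500–1500 per well and incubated overnight, then treated at seven concentrations from 100 to 6.4 x 10^-3 µM. Kept at 37°C for 72 h with real-time imaging every 3 h (one field per well, 10x). Growth quantified as percent confluence; IC50 calculated from area under the curve.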

For the next assay, the system named is MM1.S. Kind of assay: cells. In kind it is functional, cell-based. To be noted: Homo sapiens, 72 h.
For another assay, the system named is TERT-RPE1. Kind of assay: cells. The assay is classed as ADME, cell-based. The settings on record: Homo sapiens, RPE-1, 72 h.
Another assay concerns K562. Kind of assay: Antiproliferative activity against human K562 cells assessed as inhibition of cell proliferation measured after 72 hrs by real time imaging analysis. The assay is classed as functional, cell-based. To be noted: K562, 72 h. Summed up: (§2)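 Suspension cells seeded at 2500–5500 per well into wells already holding compound, seven concentrations from 100 to 6.4 x 10^-3 µM. Incubated at 37°C for 72 h with imaging every 3 h (one field per well, 10x). Growth taken as percent confluence; IC50 derived from area under the curve.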

A further assay has as its system Z-138. Kind of assay: cells. The assay is classed as functional, cell-based. The settings on record: Homo sapiens, Z-138, 72 h.
A further assay relates to HL-60. Kind of assay: cells. The assay is classed as functional, cell-based. To be noted: Homo sapiens, HL-60, 72 h.
The subject of a further assay is HCT-116. Kind of assay: Antiproliferative activity against human HCT-116 cells assessed as inhibition of cell proliferation measured after 72 hrs by real time imaging analysis. The assay is classed as functional, cell-based. The settings on record: HCT-116, 72 h. A digest of the protocol: as §1
A short description of assay [1]: Antiproliferative activity against human DND41 cells assessed as inhibition of cell proliferation measured after 72 hrs by real time imaging analysis. The assay is classed as functional, cell-based. The settings on record: DND41, 72 h. Summed up:
as §2

The test system of the next assay is CAPAN-1. Kind of assay: cells. The assay is classed as functional, cell-based. To be noted: Homo sapiens, CAPAN-1, 72 h.
In a further assay the test system is HEp-2. Kind of assay: Inhibition of alpha-tubulin polymerization in human HEp-2 cells assessed as disintegration of microtubule network at 0.3 to 30 uM measured after 3 hrs by DAPI staining based immunoflourescence method relative to vincristine. The settings on record: dose 0.3-30 µM. The assay is classed as cell-based. A digest of the protocol:
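HEp-2 cells seeded at 15000 per well and incubated overnight, then exposed 3 h to compound or DMSO carrier. Fixed in 4% PFA and permeabilised. Stained with mouse anti-alpha-tubulin and Alexa Fluor 488 anti-mouse IgG, with DAPI nuclear counterstain. Imaged by confocal microscopy at 63x water immersion. Vincristine and docetaxel served as references.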

A further assay relates to Tubulin (Sus scrofa). Kind of assay: Inhibition of porcine brain tubulin polymerization in presence of GTP at 30 uM measured every 60 secs for 1 hr by multiplate reader method.
The nature of a further assay: cells. In kind it is ADME, cell-based. To be noted: Homo sapiens, PBMC, 72 h.

Regarding `CC(=O)O[C@@]12CO[C@@H]1C[C@H](O)[C@@]1(C)C(=O)[C@H](O)C3=C(C)[C@@H](OC(=O)[C@H](O)[C@@H](NC(=O)OC(C)(C)C)c4ccccc4)C[C@@](O)([C@@H](OC(=O)c4ccccc4)[C@H]21)C3(C)C` [DOCETAXEL ANHYDROUS], the 50% inhibitory concentration (IC50) was determined as 0.0024 µM in the assay on NCI-H460; 0.0118 µM with MM1.S; 0.0553 µM in the assay with TERT-RPE1; 0.0152 µM in the assay with K562; 0.0142 µM with Z-138; 0.0072 µM in the assay with HL-60. Also, the IC50 stood at 0.0017 µM in the assay with HCT-116, 0.0125 µM in assay [1] and 0.0088 µM with CAPAN-1.

`Cn1c(/C(C#N)=C/c2cnc3ccccc3c2)nc2ccccc21`: the IC50 was 22.4 µM in the assay on NCI-H460; greater than 100 µM in the assay with MM1.S; 39.4 µM in the assay on TERT-RPE1; greater than 100 µM in the assay on K562; 45 µM in the assay on Z-138; 33 µM in the assay on HL-60. In addition, the concentration for half-maximal inhibition (IC50) was greater than 100 µM with HCT-116, 49.9 µM in [1] and 66.9 µM with CAPAN-1.

In the case of `N#C/C(=C\c1ccc(Br)cc1)c1nc2ccccc2n1-c1ccccc1`, the 50% inhibitory concentration (IC50) with NCI-H460 was determined as 12 µM; with MM1.S, 35.7 µM; with TERT-RPE1 it was 22.8 µM; in the assay with K562 it was 39.3 µM; with Z-138 it was 11 µM; in the assay on HL-60, 8.6 µM. Further, the IC50 in the assay with HCT-116 worked out at 16 µM; in [1], 12.3 µM; with CAPAN-1, 12.9 µM.

`CC(C)Cn1c(C(C#N)=Cc2ccc([N+](=O)[O-])cc2)nc2ccccc21`: the half-inhibitory concentration (IC50) is 14.8 µM with NCI-H460; 72.9 µM in the assay with MM1.S; 53.8 µM in the assay with TERT-RPE1; greater than 100 µM in the assay with K562; 45.4 µM with Z-138; 33.4 µM with HL-60. For the same molecule, the 50% inhibitory concentration (IC50) with HCT-116 turned out to be 50.4 µM; in assay [1] it was 54.6 µM; with CAPAN-1, 30.3 µM.

As for `Cn1c(/C(C#N)=C/c2ccc[nH]2)nc2ccccc21`, the IC50 in the assay on NCI-H460 was 67.9 µM; with MM1.S it was greater than 100 µM; with TERT-RPE1, greater than 100 µM; in the assay on K562, greater than 100 µM; in the assay with Z-138, greater than 100 µM; in the assay on HL-60, greater than 100 µM. Moreover, the IC50 was greater than 100 µM in the assay on HCT-116, 73.7 µM in assay [1] and 84.4 µM in the assay on CAPAN-1.

As for `Cn1c(/C(C#N)=C/c2cccnc2)nc2ccccc21`, the concentration for half-maximal inhibition (IC50) in the assay with NCI-H460 was 59.3 µM; in the assay on MM1.S, greater than 100 µM; with TERT-RPE1, 60.1 µM; in the assay with K562, greater than 100 µM; in the assay with Z-138 it was greater than 100 µM; in the assay on HL-60 it was 58.6 µM. The IC50 in the assay with HCT-116 is 85.1 µM; in [1] it was greater than 100 µM; with CAPAN-1, 57.1 µM.

For `CC(C)Cn1c(/C(C#N)=C/c2ccccc2)nc2ccccc21`, the IC50 in the assay on NCI-H460 stood at 26.1 µM; with MM1.S, 66.7 µM; in the assay on TERT-RPE1, 44.9 µM; in the assay on K562, 53.4 µM; in the assay on Z-138 it was 40.1 µM; with HL-60 it was 29.1 µM. Besides, the IC50 with HCT-116 turned out to be 42.4 µM; in assay [1], 60 µM; in the assay with CAPAN-1, 20.6 µM.

In the case of `CN(C)c1ccc(/C=C(\C#N)c2nc3ccc(C#N)cc3n2-c2ccccc2)cc1`, the half-maximal inhibitory concentration (IC50) is 45.7 µM in the assay on NCI-H460; greater than 100 µM in the assay on MM1.S; 27.8 µM with TERT-RPE1; greater than 100 µM with K562; 17.4 µM in the assay with Z-138; 10.9 µM in the assay on HL-60. Also, the half-maximal inhibitory concentration (IC50) with HCT-116 was determined as 26.8 µM; in [1], 55.8 µM; with CAPAN-1, 3.1 µM.

In the case of `N#C/C(=C\c1c[nH]c2ccccc12)c1nc2ccccc2n1-c1ccccc1`, the IC50 in the assay with NCI-H460 is 5.3 µM; in the assay with MM1.S, 24.8 µM; in the assay with TERT-RPE1 it was 12.9 µM; with K562, 13.6 µM; in the assay on Z-138, 12.1 µM; in the assay on HL-60 it was 6.7 µM. Further, the IC50 is 7.1 µM in the assay on HCT-116, 10.1 µM in assay [1] and 5.1 µM in the assay with CAPAN-1.

With `Cn1c(/C(C#N)=C/c2ccc(Br)cc2)nc2ccccc21`, the IC50 with NCI-H460 was 32.1 µM; in the assay on MM1.S, 95.7 µM; in the assay with TERT-RPE1, 47.3 µM; in the assay with K562, 57.6 µM; in the assay on Z-138, 30.7 µM; with HL-60, 24.3 µM. The IC50 in the assay with HCT-116 amounted to 52.2 µM; in assay [1], 41.3 µM; in the assay with CAPAN-1, 20.5 µM.

On to `Cn1c(/C(C#N)=C/c2c[nH]c3ccccc23)nc2ccccc21`, for which the half-inhibitory concentration (IC50) is 12.1 µM with NCI-H460; 71 µM in the assay on MM1.S; 27.3 µM in the assay with TERT-RPE1; 37 µM in the assay with K562; 9.9 µM in the assay with Z-138; 13.5 µM in the assay on HL-60. Moreover, the 50% inhibitory concentration (IC50) is 29 µM in the assay on HCT-116, 14.9 µM in assay [1] and 13.3 µM with CAPAN-1.

Consider `CN[C@@H]1C[C@H]2O[C@@](C)([C@@H]1OC)n1c3ccccc3c3c4c(c5c6ccccc6n2c5c31)C(=O)NC4` [STAUROSPORINE], for which the IC50 stood at 0.0768 µM in the assay on K562, 0.0281 µM in the assay with HCT-116 and 0.016 µM in [1].

Take `N#C/C(=C\c1cccnc1)c1nc2ccccc2n1-c1ccccc1`: the concentration for half-maximal inhibition (IC50) is 45.6 µM in the assay with NCI-H460; 59.5 µM in the assay on MM1.S; 54.4 µM in the assay with TERT-RPE1; greater than 100 µM with K562; 30.2 µM in the assay with Z-138; 31.3 µM in the assay on HL-60. Moreover, the results for the IC50 (with HCT-116; in assay [1]; in the assay on CAPAN-1) were 50.6 µM, 60.5 µM and 44 µM, respectively.

For the molecule `N#C/C(=C\c1cnc2ccccc2c1)c1nc2ccccc2n1-c1ccccc1`, the half-maximal inhibitory concentration (IC50) with NCI-H460 is 13.6 µM; in the assay on MM1.S, 62.4 µM; with TERT-RPE1, 12.2 µM; in the assay with K562 it was greater than 100 µM; in the assay with Z-138 it was 12.6 µM; with HL-60, 15.3 µM. Moreover, the results for the IC50 (in the assay with HCT-116; in [1]; with CAPAN-1) were 12.4 µM, 14.1 µM and 10 µM, respectively.

On to `CN(C)c1ccc(/C=C(\C#N)c2nc3ccc(C#N)cc3n2C)cc1`, for which the IC50 was greater than 100 µM in the assay on NCI-H460; greater than 100 µM in the assay on MM1.S; 80.9 µM in the assay on TERT-RPE1; greater than 100 µM with K562; 96.5 µM in the assay with Z-138; 68.1 µM in the assay with HL-60. For the same molecule, the values for the IC50 (with HCT-116; in assay [1]; in the assay with CAPAN-1) were 68.5 µM, greater than 100 µM and 55.9 µM, respectively.

With `CC(C)Cn1c(C(C#N)=Cc2ccc(N(C)C)cc2)nc2ccc(C#N)cc21`, the IC50 in the assay on NCI-H460 stood at 0.6 µM; with MM1.S it was 1.3 µM; in the assay with TERT-RPE1, 1.7 µM; in the assay with K562, 1.4 µM; in the assay with Z-138, 0.4 µM; in the assay on HL-60, 0.2 µM. Moreover, the IC50 in the assay on HCT-116 is 0.4 µM; in the assay “cells”, greater than 76 µM; in assay [1], 0.3 µM; in the assay with CAPAN-1 it was 0.2 µM. Besides, the inhibition result with HEp-2 and in the assay on Tubulin (Sus scrofa) was “Active” throughout.

`CC(C)Cn1c(C(C#N)=Cc2ccc(N(C)C)cc2)nc2ccccc21`: the IC50 came to 0.4 µM in the assay on NCI-H460; 1.5 µM in the assay with MM1.S; 4.3 µM with TERT-RPE1; 2.1 µM with K562; 0.4 µM in the assay on Z-138; 0.3 µM with HL-60. The IC50 in the assay on HCT-116 is 0.6 µM; in “cells”, greater than 98.8 µM; in assay [1], 0.2 µM; with CAPAN-1 it was 0.3 µM. The inhibition result with HEp-2 and in the assay with Tubulin (Sus scrofa) was “Active” in each case.

As to `N#C/C(=C\c1ccc[nH]1)c1nc2ccccc2n1-c1ccccc1`, the IC50 is 27.4 µM in the assay on NCI-H460; greater than 100 µM with MM1.S; 32.4 µM in the assay with TERT-RPE1; greater than 100 µM with K562; 67.5 µM in the assay with Z-138; 42 µM with HL-60. Also, the figures for the IC50 (with HCT-116; in assay [1]; with CAPAN-1) were 49.4 µM, 41.2 µM and 14.2 µM, respectively.

Usually IC50 stands for the concentration that inhibits the measured activity by half.
